From ChEMBL document CHEMBL4330172, “Astratides: Insulin-Modulating, Insecticidal, and Antifungal Cysteine-Rich Peptides from Astragalus membranaceus” (J Nat Prod, 2019)
Active and inactive are the calls of the source. The rule behind the calls is not given here. Where a SMILES comes first, the peptide text is derived from it.

Key:
[1] = (§1) Cytotoxicity against Spodoptera frugiperda Sf9 cells assessed as mortality after 24 hrs by MTT assay; type: functional; settings: Sf9, 24 h, read-out: LD50 (the source's name)
In short: (§2)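 Sf9 cells seeded at 1 × 10^5 cells/mL for 24 h, then exposed 24 h to peptide at 0.01–200 μM (10 levels). 0.1% DMSO served as negative control, 10% Triton X-100 as positive control. Viability by MTT (0.5 mg/mL, 4 h at 26 °C), DMSO solubilisation, absorbance 550 nm. LD50 taken from the dose–mortality curve.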

[2] = tested on: Sf9; test: as §1; type: functional; in short: as §2
[3] = tested on: CHO-K1; test: Cytotoxicity against CHOK1 cells up to 200 uM after 24 hrs by MTT assay; type: cell-based, Cricetulus griseus; settings: chinese hamster, cho-k1, 24 h
In short: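 CHO-K1 cells grown at 37 °C, 5% CO2 in DMEM with 10% FBS, exposed 24 h to peptide at 0.01–200 μM. Negative control 0.1% DMSO, positive control 10% Triton X-100. Viability read by MTT (0.5 mg/mL, 4 h), then DMSO solubilisation 1 h, absorbance at 550 nm.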

[4] = tested on: Sf9; test: Cytotoxicity against Spodoptera frugiperda Sf9 cells assessed as induction of membrane integrity loss at 5 uM after 15 hrs by PKH26-labeling based phase contrast microscopic analysis; type: functional, cell-based
In short: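 Sf9 cells grown at 26 °C in Sf-900 III SFM with 2% FBS. Incubated with 5 μM peptide at 26 °C for 15 h. Live-cell bright-field imaging at 0, 1, 4, 8 and 15 h to follow cell shape and membrane integrity.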

[5] = tested on: Beta-TC6; test: Decrease in insulin secretion in mouse BetaTC6 cells up to 1 uM after 24 hrs by ELISA; type: functional, cell-based
In short: (§3)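 Beta-TC-6 cells grown in high-glucose DMEM with 15% FBS at 37 °C, 5% CO2. Seeded 24 h, then treated 24 h with peptide (0.01, 0.1, 1, 10, 100 μM). Positive control 10 μM GW9508, negative control 0.1% DMSO. Secreted insulin measured by mouse insulin ELISA, reported in μIU/mL.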

[6] = tested on: Beta-TC6; test: Decrease in insulin secretion in mouse BetaTC6 cells at 1 to 100 uM after 24 hrs by ELISA; type: functional, cell-based; in short: as §3
[7] = tested on: Beta-TC6; test: Decrease in insulin secretion in mouse BetaTC6 cells assessed as insulin level at 1 to 100 uM after 24 hrs by ELISA (reference value: 1225.2 uIU/ml); type: functional
In short: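 Beta-TC-6 cells grown in high-glucose DMEM with 15% FBS. Seeded at 5000 cells/mL for 24 h, then treated 24 h with peptide at 0.01, 0.1, 1, 10 or 100 μM. Controls were 10 μM GW9508 (positive) and 0.1% DMSO (negative). Secreted insulin measured by mouse insulin ELISA.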

[8] = Stability in water at 200 uM at 100 degC for 2 hrs by RP-HPLC analysis; type: physicochemical; settings: read-out: Stability
In short: (§4)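 Peptide at 200 μM held in a 100 °C water bath or in HCl (pH 2) for 2 h. Sampled at 0, 30, 60, 90 and 120 min, quenched on ice (heat) or with NaOH (acid). Remaining peptide measured by RP-HPLC, in triplicate.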

[9] = Stability in pH 2 HCl at 200 uM for 2 hrs by RP-HPLC analysis; type: physicochemical; settings: read-out: Stability; in short: as §4
[10] = tested on: pepsin; test: Stability in pH 2 HCl assessed as pepsin (unknown origin)-mediated compound hydrolysis by measuring parent compound remaining at 200 uM up to 6 hrs by RP-HPLC analysis; type: ADME; settings: human, pepsin in pH 2 HCl, read-out: Stability
In short: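 Peptide at 200 μM incubated at 37 °C for 6 h with 4 mg/mL pepsin in HCl (pH 2), or with 20 U/mL aminopeptidase I in 20 mM tricine/0.05% BSA (pH 8.0). Sampled at 0, 2, 4 and 6 h, quenched with NaOH or HCl. Remaining peptide measured by RP-HPLC, in triplicate.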

[11] = Stability in human serum after 36 hrs by RP-HPLC analysis; type: ADME, cell-free; settings: read-out: Stability
In short: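 Peptide (0.2 mg) incubated with 25% human male AB serum in phenol red-free DMEM at 37 °C. Aliquots taken at 0, 12, 24 and 48 h, quenched with 95% EtOH, held 15 min at 4 °C and centrifuged. Intact peptide quantified by RP-HPLC, in triplicate.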

[12] = biological target: aminopeptidase (Homo sapiens, UniProt O43895+P15144+P28838+P50579+P53582+P55786+Q07075+Q6P179+Q6Q4G3+Q6UB28+Q8N6M6+Q8NDH3+Q9H4A4+Q9HAU8+Q9NQH7+Q9NQW7+Q9NZ08+Q9UIQ6+Q9ULA0); test: Stability in pH 8.0 20 mM tricine with 0.05% BSA assessed as aminopeptidase (unknown origin)-mediated compound hydrolysis by measuring parent compound remaining at 200 uM up to 6 hrs by RP-HPLC analysis; settings: aminopeptidase in pH 8.0 20 mM tricine with 0.05% BSA
[13] = tested on: Sf9; test: Cytotoxicity against Spodoptera frugiperda Sf9 cells assessed as induction of membrane integrity loss at 10 uM after 24 hrs using Alex488-labeled test compound by PKH26/Hoechst staining based confocal microscopic analysis

## CC[C@H](C)[C@H](NC(=O)[C@H](CS)NC(=O)[C@H](Cc1ccccc1)NC(=O)CNC(=O)[C@@H](NC(=O)[C@@H](NC(=O)[C@H](CC(C)C)NC(=O)CNC(=O)[C@@H](NC(=O)[C@@H]1CCCN1C(=O)[C@@H](NC(=O)[C@H](CS)NC(=O)[C@H](CCCNC(=N)N)NC(=O)[C@H](CS)NC(=O)[C@H](CC(=O)O)NC(=O)[C@H](CCCNC(=N)N)NC(=O)[C@H](CO)NC(=O)CNC(=O)[C@H](CS)NC(=O)[C@@H]1CCCN1C(=O)[C@@H]1CCCN1C(=O)[C@@H](NC(=O)[C@H](CCC(=O)O)NC(=O)[C@H](Cc1ccccc1)NC(=O)[C@@H]1CCCN1C(=O)[C@H](CO)NC(=O)[C@H](CS)NC(=O)[C@H](C)NC(=O)CNC(=O)[C@H](CO)NC(=O)[C@H](CS)NC(=O)[C@H](CC(=O)O)NC(=O)[C@@H](N)C(C)C)C(C)C)[C@@H](C)CC)[C@@H](C)CC)C(C)C)C(C)C)C(=O)N[C@@H](Cc1ccc(O)cc1)C(=O)N1CCC[C@H]1C(=O)N[C@H](C(=O)NCC(=O)O)[C@@H](C)O (H-VDCSGACSPFEVPPCGSRDCRCIPIGLVVGFCIYPTG-OH)
[1]
  LC50: 5.9 µM
[2]
  Activity: Dose-dependent effect
[3]
  Activity: Non-Toxic
[4]
  Activity: Active
[5]
  Activity: inactive
[6]
  Activity: Dose-dependent effect
[7]
  Activity: 811.14 uIU/ml
[8]
  remaining at 2 h, 200 µM: 82%
[9]
  remaining at 2 h, 200 µM: 92%
[10]
  remaining at 6 h, 200 µM: > 88%
[11]
  remaining at 36 h: > 90%
[12]
  remaining at 6 h, 200 µM: > 88%
[13]
  Activity: Active
